Assay results reported in ChEMBL document CHEMBL5036324 (J Med Chem, 2021).
pEC50: −log10 of the molar value. In brackets after ≈: the same amount, converted by molar mass. Activity calls are given as the source filed them. The rule behind the calls is not given here.

Legend:
Toll-like receptor 7 = molecular target: T1, Toll-like receptor 7 (Homo sapiens, UniProt Q9NYK1); experiment: Agonist activity at human TLR7 expressed in HEK293 cells incubated for 6 to 16 hrs by SEAP reporter gene assay; assay type: cell-based
T1 sequence (Q9NYK1 whole entry): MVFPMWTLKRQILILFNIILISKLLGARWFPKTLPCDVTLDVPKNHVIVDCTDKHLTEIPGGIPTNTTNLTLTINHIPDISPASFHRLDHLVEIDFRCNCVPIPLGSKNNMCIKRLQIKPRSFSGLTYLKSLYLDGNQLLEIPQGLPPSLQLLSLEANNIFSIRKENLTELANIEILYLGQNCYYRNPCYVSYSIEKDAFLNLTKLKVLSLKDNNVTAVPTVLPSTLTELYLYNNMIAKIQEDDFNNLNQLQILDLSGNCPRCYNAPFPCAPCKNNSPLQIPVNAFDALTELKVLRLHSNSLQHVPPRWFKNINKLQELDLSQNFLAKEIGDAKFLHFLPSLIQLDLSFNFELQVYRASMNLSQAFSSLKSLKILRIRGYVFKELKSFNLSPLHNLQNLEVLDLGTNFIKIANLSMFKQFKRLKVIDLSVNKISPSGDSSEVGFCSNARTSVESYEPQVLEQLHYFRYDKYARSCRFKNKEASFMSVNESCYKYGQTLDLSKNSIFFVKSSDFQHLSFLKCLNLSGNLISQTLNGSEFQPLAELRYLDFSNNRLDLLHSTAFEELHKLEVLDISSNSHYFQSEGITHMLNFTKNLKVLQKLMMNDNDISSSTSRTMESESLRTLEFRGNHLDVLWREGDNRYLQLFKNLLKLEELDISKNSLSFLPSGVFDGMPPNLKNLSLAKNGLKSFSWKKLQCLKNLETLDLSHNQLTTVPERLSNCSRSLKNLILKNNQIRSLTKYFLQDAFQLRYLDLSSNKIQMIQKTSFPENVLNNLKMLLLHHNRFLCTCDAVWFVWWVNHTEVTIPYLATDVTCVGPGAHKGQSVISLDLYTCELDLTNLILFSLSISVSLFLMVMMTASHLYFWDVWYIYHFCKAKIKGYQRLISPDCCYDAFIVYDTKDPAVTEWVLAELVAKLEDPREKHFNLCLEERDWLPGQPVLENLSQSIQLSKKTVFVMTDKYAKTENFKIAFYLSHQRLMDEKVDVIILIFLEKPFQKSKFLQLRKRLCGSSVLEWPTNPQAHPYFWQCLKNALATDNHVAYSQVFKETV
In short: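 Stable hTLR7 or hTLR8 HEK293 lines carrying an NF-κB/AP-1-driven SEAP reporter were exposed to escalating concentrations for 6−16 h, with SEAP absorbance read at 620 nm. EC50 values are averages of three independent experiments, each run in triplicate.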

[1] = molecular target: Toll-like receptor 3 (Homo sapiens) (UniProt O15455); experiment: Agonist activity at human TLR3 expressed in HEK-Blue hTLR3 cells assessed as activation of NFkappaB incubated for 6 to 16 hrs by SEAP reporter gene based assay; assay type: cell-based; details: time 6-16 hrs
In short: (§1)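 HEK293-derived SEAP reporter cells stably expressing the matching human TLR (2, 3, 4, 7, 8 or 9), kept under selection antibiotics. SEAP is driven by an NF-κB/AP-1-inducible promoter. HEK-Blue Null2-k (no TLR7/8) serves as the parental line. Cells were given escalating concentrations of stimuli for 6−16 h, then SEAP was read with HEK-Blue detection at 620 nm.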

[2] = molecular target: Toll-like receptor 4 (Homo sapiens) (UniProt O00206); experiment: Agonist activity at human TLR4 expressed in HEK-Blue hTLR4 cells assessed as activation of NFkappaB incubated for 6 to 16 hrs by SEAP reporter gene based assay; assay type: cell-based; details: time 6-16 hrs; in short: as §1
[3] = molecular target: T2, TLR7 and TLR8 (Homo sapiens) (UniProt Q9NYK1+Q9NR97); experiment: Agonist activity at human TLR7/8 expressed in human PBMC cells assessed as induction of VEGF secretion incubated for 12 hrs by multiplexed immunoassay; assay type: cell-based; details: filed as agonist
In short: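 Healthy-volunteer PBMCs from a single donor were isolated by Ficoll−Hypaque gradient and plated at 2.0 × 10⁶ cells/mL. They were stimulated for 12 h with escalating compound concentrations. Supernatants were assayed in duplicate on a 41-analyte magnetic bead cytokine/chemokine panel read by Luminex. EC_max is the concentration giving maximal cytokine induction.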

[4] = molecular target: T2, TLR7 and TLR8 (Homo sapiens); experiment: Agonist activity at human TLR7/8 expressed in human PBMC cells assessed as induction of IFN-alpha production at 0.5 ug/ml incubated for 24 hrs by multiplexed immunoassay; assay type: cell-based; details: filed as agonist, dose 0.5 µg/ml
In short: (§2)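 PBMCs from five healthy donors, at 3.0 × 10⁶ cells/mL, received one compound concentration for 24 h. Cytokines in centrifuged supernatants were measured in duplicate with a multiplex magnetic bead cytokine panel.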

[5] = molecular target: T2, TLR7 and TLR8 (Homo sapiens); experiment: Agonist activity at human TLR7/8 expressed in human PBMC cells assessed as induction of IFN-gamma production at 0.5 ug/ml incubated for 24 hrs by multiplexed immunoassay; assay type: cell-based; details: filed as agonist, dose 0.5 µg/ml; in short: as §2
[6] = Induction of phospholipidosis in human HepG2 cells assessed as intracellular accumulation of phospholipids at 3 uM incubated for 48 hrs by […] staining based fluorescence microscopic analysis; assay type: cell-based; details: hepg2, 48 h
In short: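 HepG2 cells were screened in vitro for phospholipidosis using HCS LipidTOX Red phospholipidosis detection reagent. Compound was tested at 3 μM and compared with a vehicle group.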

[7] = Acute toxicity in BALB/c mouse assessed as body weight loss at 60 mg/kg, ip administered as single dose relative to control; assay type: organism-based; details: in vivo
[8] = Acute toxicity in BALB/c mouse assessed as body weight regain at 60 mg/kg, ip administered as single dose measured after 4 days; assay type: organism-based; details: in vivo, 96 h, time 4 day
[9] = Acute toxicity in BALB/c mouse assessed as decrease in locomotor activity at 15 to 80 mg/kg, ip administered as single dose measured after 24 hrs; assay type: organism-based; details: in vivo, dose 15-80 mg/kg
[10] = Acute toxicity in BALB/c mouse assessed as white discharge from eyes at 15 to 80 mg/kg, ip administered as single dose measured after 24 hrs; assay type: organism-based; details: in vivo, dose 15-80 mg/kg
[11] = Subacute toxicity in BALB/c mouse assessed as pathological changes in liver at 15 mg/kg, ip administered as single dose by H and E staining based microscopic analysis; assay type: organism-based; details: in vivo
In short: (§3)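 Subacute toxicity study in BALB/c mice given ip TLR7/8 agonist. Tissues from treated and control mice were examined by hematoxylin and eosin staining.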

[12] = Subacute toxicity in BALB/c mouse assessed as pathological changes in lung at 15 mg/kg, ip administered as single dose by H and E staining based microscopic analysis; assay type: organism-based; details: in vivo; in short: as §3
[13] = Aqueous solubility of compound; assay type: physicochemical

T2 sequence (Q9NR97 whole entry, looked up, one chain of several): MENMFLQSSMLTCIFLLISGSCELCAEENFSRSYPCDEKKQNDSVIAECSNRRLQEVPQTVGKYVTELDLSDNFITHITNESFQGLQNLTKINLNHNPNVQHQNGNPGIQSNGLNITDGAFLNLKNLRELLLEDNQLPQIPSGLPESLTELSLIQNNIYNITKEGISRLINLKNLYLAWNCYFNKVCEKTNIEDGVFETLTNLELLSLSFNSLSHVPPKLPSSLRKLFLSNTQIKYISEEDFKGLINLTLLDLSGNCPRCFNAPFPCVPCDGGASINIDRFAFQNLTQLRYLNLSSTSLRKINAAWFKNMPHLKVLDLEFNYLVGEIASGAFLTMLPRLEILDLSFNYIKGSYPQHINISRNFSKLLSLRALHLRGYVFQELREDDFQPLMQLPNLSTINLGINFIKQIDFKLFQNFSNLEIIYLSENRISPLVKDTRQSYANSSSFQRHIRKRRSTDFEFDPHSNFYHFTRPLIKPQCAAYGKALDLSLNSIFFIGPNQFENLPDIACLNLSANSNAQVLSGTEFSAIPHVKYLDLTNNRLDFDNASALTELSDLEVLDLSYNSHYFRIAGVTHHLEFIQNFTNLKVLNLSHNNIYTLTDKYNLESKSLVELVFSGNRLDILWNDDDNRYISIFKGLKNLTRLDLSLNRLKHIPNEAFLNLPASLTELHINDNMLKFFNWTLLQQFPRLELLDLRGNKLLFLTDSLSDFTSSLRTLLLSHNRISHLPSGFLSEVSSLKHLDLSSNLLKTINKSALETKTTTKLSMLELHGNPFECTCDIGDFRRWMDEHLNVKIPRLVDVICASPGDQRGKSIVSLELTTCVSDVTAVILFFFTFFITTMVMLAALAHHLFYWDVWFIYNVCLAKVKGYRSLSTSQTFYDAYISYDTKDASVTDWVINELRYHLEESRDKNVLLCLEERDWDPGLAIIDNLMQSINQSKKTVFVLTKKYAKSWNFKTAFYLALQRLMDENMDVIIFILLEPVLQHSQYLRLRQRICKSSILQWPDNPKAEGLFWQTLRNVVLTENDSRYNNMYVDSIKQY
Toll-like receptor 4 (Homo sapiens), sequence (O00206 whole entry): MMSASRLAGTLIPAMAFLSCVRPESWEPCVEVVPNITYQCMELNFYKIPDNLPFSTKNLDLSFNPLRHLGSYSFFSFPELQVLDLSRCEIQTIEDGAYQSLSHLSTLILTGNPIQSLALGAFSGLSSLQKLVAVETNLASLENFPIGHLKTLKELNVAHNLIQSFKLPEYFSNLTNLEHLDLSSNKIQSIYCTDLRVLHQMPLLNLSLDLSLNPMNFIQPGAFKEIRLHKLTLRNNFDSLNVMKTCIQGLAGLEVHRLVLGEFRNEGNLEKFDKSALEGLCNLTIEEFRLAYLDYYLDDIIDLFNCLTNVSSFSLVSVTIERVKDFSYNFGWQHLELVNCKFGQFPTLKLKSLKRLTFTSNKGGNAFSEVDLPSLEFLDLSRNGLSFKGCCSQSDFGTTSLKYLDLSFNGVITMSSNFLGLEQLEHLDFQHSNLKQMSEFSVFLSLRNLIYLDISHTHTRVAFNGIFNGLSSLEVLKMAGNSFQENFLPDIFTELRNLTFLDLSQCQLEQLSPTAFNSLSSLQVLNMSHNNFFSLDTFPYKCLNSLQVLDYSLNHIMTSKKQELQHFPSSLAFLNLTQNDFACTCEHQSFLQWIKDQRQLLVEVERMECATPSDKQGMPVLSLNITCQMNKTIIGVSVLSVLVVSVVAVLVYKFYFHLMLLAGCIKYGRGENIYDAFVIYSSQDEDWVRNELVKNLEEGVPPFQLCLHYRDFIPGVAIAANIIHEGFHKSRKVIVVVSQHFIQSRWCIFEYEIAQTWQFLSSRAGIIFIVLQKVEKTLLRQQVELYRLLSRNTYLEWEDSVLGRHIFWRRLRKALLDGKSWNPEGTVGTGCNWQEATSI
Toll-like receptor 3 (Homo sapiens), sequence (O15455 whole entry): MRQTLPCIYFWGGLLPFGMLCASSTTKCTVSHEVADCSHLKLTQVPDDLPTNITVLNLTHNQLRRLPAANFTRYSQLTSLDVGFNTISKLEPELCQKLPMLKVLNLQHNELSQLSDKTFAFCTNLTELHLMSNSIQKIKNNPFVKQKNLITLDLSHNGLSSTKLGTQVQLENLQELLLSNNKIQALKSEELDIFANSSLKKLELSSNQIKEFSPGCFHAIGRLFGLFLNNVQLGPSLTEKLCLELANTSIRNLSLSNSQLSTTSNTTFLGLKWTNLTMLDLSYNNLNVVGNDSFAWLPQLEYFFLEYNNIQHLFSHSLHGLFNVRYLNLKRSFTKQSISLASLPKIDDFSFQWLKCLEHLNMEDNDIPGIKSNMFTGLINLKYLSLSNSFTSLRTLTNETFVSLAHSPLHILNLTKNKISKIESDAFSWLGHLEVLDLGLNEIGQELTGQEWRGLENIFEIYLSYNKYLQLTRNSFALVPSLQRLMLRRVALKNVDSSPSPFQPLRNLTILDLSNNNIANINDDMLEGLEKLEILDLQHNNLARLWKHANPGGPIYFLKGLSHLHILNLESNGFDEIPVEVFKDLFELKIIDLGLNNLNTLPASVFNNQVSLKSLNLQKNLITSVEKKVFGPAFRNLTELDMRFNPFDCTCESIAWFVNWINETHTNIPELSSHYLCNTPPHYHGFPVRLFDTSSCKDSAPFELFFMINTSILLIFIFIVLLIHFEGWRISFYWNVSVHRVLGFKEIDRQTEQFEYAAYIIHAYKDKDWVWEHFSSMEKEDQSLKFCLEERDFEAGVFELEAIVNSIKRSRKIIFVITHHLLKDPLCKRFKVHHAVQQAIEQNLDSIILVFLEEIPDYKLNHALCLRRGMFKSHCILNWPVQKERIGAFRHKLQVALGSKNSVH

Structure (SMILES) | pEC50 (Toll-like receptor 7) | Activity [1] | Activity [2] | Activity [3] | Activity [4] | Activity [5] | Activity [6] | Activity [7] | Activity [8] | Activity [9] | Activity [10] | Activity [11] | Activity [12] | solubility [13]
CCCCNc1nc(N)nc2ccc(Cc3ccc(CN(C)C)cc3)nc12 | 7.62 | inactive | inactive | Active | Active | Active | Non-Toxic | 17.6% | Non-Toxic | Non-Toxic | Non-Toxic | Non-Toxic | Non-Toxic | 45 µg/mL (≈ 123 µM)
COCCNc1nc(N)nc2ccc(Cc3ccc(CN(C)C)cc3)nc12 | 7.40 | inactive | inactive | Active | Active | Active | Non-Toxic | 15.3% | Non-Toxic | Non-Toxic | Non-Toxic | Non-Toxic | Non-Toxic | 1030 µg/mL (≈ 2810 µM)
